Measurements as given in ChEMBL document CHEMBL4400543, “Identification and Characterization of AES-135, a Hydroxamic Acid-Based HDAC Inhibitor That Prolongs Survival in an Orthotopic Mouse Model of Pancreatic Cancer” (J Med Chem, 2019).

What was measured:
[1] = Cytotoxicity against mouse KPC monolayer cells assessed as reduction in tumor spheroid intensity after 72 hrs by Alamar Blue assay; type: functional, cell-based
How it was run: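 Monolayer proliferation of STR-authenticated, mycoplasma-checked patient-derived PDAC lines and mouse KPC cells. Plated at 2000 cells/well, treated 72 h, read by alamarBlue. At least triplicate, n = 3–5.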

Histone deacetylase 3 = Histone deacetylase 3 (Homo sapiens, UniProt O15379); assay: Inhibition of recombinant human HDAC3 expressed in SF9 baculoviral system using FAM-labeled acetylated peptide as substrate by EMSA
How it was run: (§1)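 Full-length recombinant human enzyme from an Sf9 baculovirus system, in 100 mM HEPES pH 7.5 with 25 mM KCl, 0.1% BSA, 0.01% Triton X-100 and 1% DMSO. Final enzyme was 0.5 nM for HDAC3, 60 nM for HDAC6 and 5.0 nM for HDAC8. FAM-acetylated peptide was 1 μM. The read-out was product/(substrate+product) by microfluidic mobility shift, with inhibition set against DMSO and no-enzyme controls (quadruplicate). Compounds were tested at 12 threefold-spaced concentrations, and IC50 came from a four-parameter sigmoid fit.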

[2] = target: T1, Protein deacetylase HDAC6 (Homo sapiens, UniProt Q9UBN7); assay: Inhibition of recombinant human HDAC6 expressed in SF9 baculoviral system using FAM-labeled acetylated peptide as substrate by EMSA; how it was run: as §1
T1 sequence (Q9UBN7 whole entry): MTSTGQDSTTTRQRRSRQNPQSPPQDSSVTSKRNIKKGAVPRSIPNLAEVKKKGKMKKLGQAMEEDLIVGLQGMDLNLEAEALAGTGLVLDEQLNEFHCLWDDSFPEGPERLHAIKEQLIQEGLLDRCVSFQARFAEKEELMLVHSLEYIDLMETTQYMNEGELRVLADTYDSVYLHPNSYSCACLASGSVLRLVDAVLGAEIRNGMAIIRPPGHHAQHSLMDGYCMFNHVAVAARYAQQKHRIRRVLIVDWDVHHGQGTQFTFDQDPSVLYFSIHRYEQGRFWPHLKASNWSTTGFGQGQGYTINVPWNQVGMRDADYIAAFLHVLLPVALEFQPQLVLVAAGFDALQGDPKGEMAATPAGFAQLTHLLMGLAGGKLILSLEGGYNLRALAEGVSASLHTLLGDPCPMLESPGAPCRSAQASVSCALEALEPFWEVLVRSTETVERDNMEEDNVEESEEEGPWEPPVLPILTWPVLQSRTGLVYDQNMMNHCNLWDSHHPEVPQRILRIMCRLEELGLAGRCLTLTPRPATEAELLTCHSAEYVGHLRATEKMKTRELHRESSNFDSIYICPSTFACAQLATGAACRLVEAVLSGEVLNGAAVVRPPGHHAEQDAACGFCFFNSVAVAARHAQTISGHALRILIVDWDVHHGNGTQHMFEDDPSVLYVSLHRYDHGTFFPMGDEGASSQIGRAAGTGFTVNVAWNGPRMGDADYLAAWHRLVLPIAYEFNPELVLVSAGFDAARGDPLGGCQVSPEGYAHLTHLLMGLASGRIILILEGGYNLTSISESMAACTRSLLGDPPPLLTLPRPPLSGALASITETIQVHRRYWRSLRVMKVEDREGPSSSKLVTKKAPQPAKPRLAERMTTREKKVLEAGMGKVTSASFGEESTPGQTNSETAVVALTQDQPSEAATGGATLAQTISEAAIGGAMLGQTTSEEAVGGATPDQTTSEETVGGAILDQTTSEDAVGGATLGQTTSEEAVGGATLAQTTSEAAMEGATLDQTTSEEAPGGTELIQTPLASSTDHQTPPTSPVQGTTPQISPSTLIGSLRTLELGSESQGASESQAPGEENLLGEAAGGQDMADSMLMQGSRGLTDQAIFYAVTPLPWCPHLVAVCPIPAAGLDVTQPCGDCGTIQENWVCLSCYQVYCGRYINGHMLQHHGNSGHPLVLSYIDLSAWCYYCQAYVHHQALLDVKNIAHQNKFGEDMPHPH

Histone deacetylase 8 = target: T2, Histone deacetylase 8 (Homo sapiens, UniProt Q9BY41); assay: Inhibition of recombinant human HDAC8 expressed in SF9 baculoviral system using FAM-labeled acetylated peptide as substrate by EMSA; how it was run: as §1
T2 sequence (Q9BY41 whole entry): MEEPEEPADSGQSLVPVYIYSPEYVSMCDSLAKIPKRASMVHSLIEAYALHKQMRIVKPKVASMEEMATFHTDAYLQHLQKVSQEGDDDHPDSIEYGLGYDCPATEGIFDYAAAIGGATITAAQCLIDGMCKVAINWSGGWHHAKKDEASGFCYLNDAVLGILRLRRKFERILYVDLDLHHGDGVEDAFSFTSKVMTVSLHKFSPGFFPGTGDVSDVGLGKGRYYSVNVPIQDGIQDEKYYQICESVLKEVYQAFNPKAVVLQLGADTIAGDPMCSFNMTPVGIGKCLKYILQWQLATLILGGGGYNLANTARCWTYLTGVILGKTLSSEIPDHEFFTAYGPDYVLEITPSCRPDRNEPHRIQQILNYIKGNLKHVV

Histone deacetylase 11 = target: T3, Histone deacetylase 11 (Homo sapiens, UniProt Q96DB2); assay: Inhibition of recombinant human HDAC11 expressed in SF9 baculoviral system using FAM-labeled acetylated peptide as substrate by EMSA
T3 sequence (Q96DB2 whole entry): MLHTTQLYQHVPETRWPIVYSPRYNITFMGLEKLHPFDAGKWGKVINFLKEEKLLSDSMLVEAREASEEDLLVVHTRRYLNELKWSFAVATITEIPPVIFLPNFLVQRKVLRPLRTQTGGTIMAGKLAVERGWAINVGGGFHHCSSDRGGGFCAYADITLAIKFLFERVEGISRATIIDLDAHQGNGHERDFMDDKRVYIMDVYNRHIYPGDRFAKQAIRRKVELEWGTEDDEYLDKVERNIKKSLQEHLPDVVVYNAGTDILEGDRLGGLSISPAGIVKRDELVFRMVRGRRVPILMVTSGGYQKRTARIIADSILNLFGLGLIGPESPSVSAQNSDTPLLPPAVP
How it was run: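 Full-length human HDAC11 (Sf9-expressed), 10 nM final, in 100 mM HEPES pH 7.5, 25 mM KCl, 0.1% BSA, 0.01% Triton X-100, 1% DMSO. FAM-acetylated peptide substrate at 100 μM, mobility-shift read-out. Product/(substrate + product) converted to % inhibition. IC50 from a four-parameter fit; dose-response spans 12 threefold dilutions from 30.0 μM.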

[3] = Intrinsic clearance in ICR/CD1 mouse hepatocytes assessed per million cells at 1 uM up to 120 mins by LC-MS/MS analysis; type: ADME, cell-based, Hepatocyte; conditions: 2 h
[4] = Half life in ICR/CD1 mouse hepatocytes at 1 uM up to 120 mins by LC-MS/MS analysis; type: ADME, cell-based, Hepatocyte; conditions: 2 h

Chain of Histone deacetylase 3 (O15379 whole entry): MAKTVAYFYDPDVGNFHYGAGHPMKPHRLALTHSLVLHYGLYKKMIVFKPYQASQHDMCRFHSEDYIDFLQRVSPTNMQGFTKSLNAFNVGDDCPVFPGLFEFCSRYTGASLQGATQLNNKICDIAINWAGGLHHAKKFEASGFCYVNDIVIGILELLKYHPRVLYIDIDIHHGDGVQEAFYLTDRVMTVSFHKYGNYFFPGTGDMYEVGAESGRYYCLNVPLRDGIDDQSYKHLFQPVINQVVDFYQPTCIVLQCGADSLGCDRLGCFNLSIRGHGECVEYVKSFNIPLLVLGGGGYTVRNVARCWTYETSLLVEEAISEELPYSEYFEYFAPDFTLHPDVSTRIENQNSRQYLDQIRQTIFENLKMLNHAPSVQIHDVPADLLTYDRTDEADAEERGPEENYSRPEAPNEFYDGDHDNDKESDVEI

| IC50 (Histone deacetylase 3) [nM] | IC50 [2] [nM] | IC50 (Histone deacetylase 8) [nM] | IC50 (Histone deacetylase 11) [nM] | CLH [3] [µL/min] | t1/2 [4] [min] | Compound | IC50 [1] [nM] |
| --- | --- | --- | --- | --- | --- | --- | --- |
| > 1000 | 151 | > 1000 | 346 | – | – | O=C(NO)c1ccc(N(Cc2ccc(C(F)(F)F)cc2)C(=O)CN(Cc2ccccc2C(F)(F)F)S(=O)(=O)c2ccc(F)cc2F)cc1 | – |
| > 1000 | 230 | > 1000 | 253 | – | – | CC(C)(C)c1ccc(CN(C(=O)CN(Cc2ccccc2C(F)(F)F)S(=O)(=O)c2ccc(F)cc2)c2ccc(C(=O)NO)cc2)cc1 | – |
| > 1000 | 362 | > 1000 | 254 | – | – | CC(C)(C)c1ccc(CN(C(=O)CN(Cc2ccccc2C(F)(F)F)S(=O)(=O)c2ccc(F)c(F)c2)c2ccc(C(=O)NO)cc2)cc1 | – |
| > 1000 | 289 | > 1000 | 288 | – | – | CC(C)(C)c1ccc(CN(C(=O)CN(Cc2ccccc2C(F)(F)F)S(=O)(=O)c2ccc(F)cc2F)c2ccc(C(=O)NO)cc2)cc1 | – |

Second part, the compound before the results:

| Compound | IC50 (Histone deacetylase 3) [nM] | IC50 [2] [nM] | IC50 (Histone deacetylase 8) [nM] | IC50 (Histone deacetylase 11) [nM] | CLH [3] [µL/min] | t1/2 [4] [min] | IC50 [1] [nM] |
| --- | --- | --- | --- | --- | --- | --- | --- |
| Cc1[nH]c2ccccc2c1CCNCc1ccc(/C=C/C(=O)NO)cc1 [PANOBINOSTAT] | – | – | – | – | – | – | 8500 |
| O=C(NO)c1ccc(N(Cc2ccc(C(F)(F)F)cc2)C(=O)CN(Cc2ccccc2C(F)(F)F)S(=O)(=O)c2ccc(F)c(F)c2)cc1 | > 1000 | 188 | > 1000 | 396 | – | – | – |
| O=C(NO)c1ccc(N(Cc2ccc(C(F)(F)F)cc2)C(=O)CN(Cc2ccccc2C(F)(F)F)S(=O)(=O)c2ccc(F)cc2)cc1 | > 1000 | 93 | > 1000 | 304 | – | – | – |
| O=C(NO)c1ccc(N(Cc2ccc(C(F)(F)F)cc2)C(=O)CN(Cc2c(F)c(F)c(F)c(F)c2F)S(=O)(=O)c2ccc(F)cc2)cc1 | > 1000 | 86 | > 1000 | 191 | 37.4 | 37.1 | – |
